Converted amounts (≈) assume the structure as drawn.

In assay [1] the test system is Mycobacterium kansasii. The assay can be described thus: Antimycobacterial activity against Mycobacterium kansasii My 6509/96 clinical isolate after 7 days by micromethod. The conditions noted are these: My 6509/96, 168 h. It counts as functional.
The subject of assay [2] is Mycobacterium avium. Put plainly: Antimycobacterial activity against Mycobacterium avium My 330/88 after 21 days by micromethod. It counts as functional. The note with it: My 330/88, 504 h.
The test system of assay [3] is Mycobacterium avium. The assay can be described thus: Antimycobacterial activity against Mycobacterium avium My 330/88 after 14 days by micromethod. Format: functional. The note with it: My 330/88, 336 h.
Assay [4] deals with Mycobacterium kansasii. Put plainly: Antimycobacterial activity against Mycobacterium kansasii My 6509/96 clinical isolate after 14 days by micromethod. It counts as functional. The note with it: My 6509/96, 336 h.
Assay [5] in a line: Selectivity ratio of IC50 for human HepG2 cells to MIC for Mycobacterium tuberculosis My 331/88 after 14 days. Format: functional. Put shortly: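 HepG2 cells (passage 12) at 10,000 cells/well in MEM with 10% FBS, 1% glutamine and 1% nonessential amino acids, pre-incubated 24 h at 37 °C, 5% CO2. Compounds in DMSO at eight concentrations in quadruplicate for 24 h. MTS-type reagent added for 1.5 h, absorbance at 490 nm. IC50 from curve fit. SI = IC50 / 14-day MIC against M. tuberculosis 331/88.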

Another assay relates to HepG2. The assay can be described thus: Cytotoxicity against human HepG2 cells after 24 hrs by CellTiter assay. The note with it: HepG2, 24 h. Format: cell-based. In a few lines: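 Hep G2 cells (passage 12), 10,000 per well in MEM with 1% glutamine, 10% FBS and 1% nonessential amino acids, preincubated 24 h at 37 °C, 5% CO2. Compounds dissolved in DMSO, tested at eight concentrations in quadruplicate for 24 h at 37 °C. MTS-type reagent added for 1.5 h, absorbance read at 490 nm. IC50 = concentration reducing viability to 50% of control.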

Assay [6] relates to Mycobacterium tuberculosis. Put plainly: Antimycobacterial activity against Mycobacterium tuberculosis My 331/88 after 21 days by micromethod. The note with it: My 331/88, 504 h. Format: functional. Put shortly:
(§1)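 MIC by micromethod at 37 °C, read after 14 and 21 days. Inocula were M. tuberculosis My 331/88 at 10^-3 dilution and M. avium My 330/88 at 10^-5 dilution. Compounds added in DMSO across 1000, 500, 250, 125, 62.5, 32, 16, 8, 4, 2, 1 and 0.5; isoniazid standard in sterile water. MIC taken as the lowest concentration inhibiting growth.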

Assay [7] has as its system Mycobacterium kansasii. The assay can be described thus: Antimycobacterial activity against Mycobacterium kansasii My 235/80 after 21 days by micromethod. Format: functional. The conditions noted are these: My 235/80, 504 h.
Assay [8] concerns Mycobacterium kansasii. Put plainly: Antimycobacterial activity against Mycobacterium kansasii My 235/80 after 7 days by micromethod. It counts as functional. The note with it: My 235/80, 168 h.
Assay [9] concerns the target T1, Isocitrate lyase (Mycobacterium tuberculosis) (UniProt P9WKK7).
T1 sequence (whole entry): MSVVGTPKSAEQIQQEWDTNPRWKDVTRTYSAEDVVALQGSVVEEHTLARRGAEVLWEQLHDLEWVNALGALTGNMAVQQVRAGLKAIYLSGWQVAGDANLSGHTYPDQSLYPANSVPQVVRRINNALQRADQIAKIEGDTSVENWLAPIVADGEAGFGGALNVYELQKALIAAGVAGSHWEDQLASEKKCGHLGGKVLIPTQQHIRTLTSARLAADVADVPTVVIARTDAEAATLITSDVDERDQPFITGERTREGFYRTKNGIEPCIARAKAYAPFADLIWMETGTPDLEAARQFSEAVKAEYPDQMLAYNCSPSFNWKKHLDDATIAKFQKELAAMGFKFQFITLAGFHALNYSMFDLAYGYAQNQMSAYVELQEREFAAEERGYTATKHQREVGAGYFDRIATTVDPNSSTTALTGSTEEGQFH
The assay can be described thus: Inhibition of Mycobacterium tuberculosis H37Rv isocitrate lyase expressed in Escherichia coli BL21(DE3) using (+)-potassium Ds-threo-isocitrate as substrate assessed as glyoxylate phenyl hydrazone formation at 100 umol/L by spectrophotometry.

Assay [10] relates to Mycobacterium kansasii. Put plainly: Antimycobacterial activity against Mycobacterium kansasii My 235/80 after 14 days by micromethod. It counts as functional. The note with it: My 235/80, 336 h.
For assay [11], the system named is Mycobacterium kansasii. The assay can be described thus: Antimycobacterial activity against Mycobacterium kansasii My 6509/96 clinical isolate after 21 days by micromethod. It counts as functional. The conditions noted are these: My 6509/96, 504 h.
In assay [12] the test system is Mycobacterium tuberculosis. The assay can be described thus: Antimycobacterial activity against Mycobacterium tuberculosis My 331/88 after 14 days by micromethod. Format: functional. The conditions noted are these: My 331/88, 336 h. Put shortly:
as §1

Take `COc1cc(Cl)ccc1C(=S)Nc1cccc(C(F)(F)F)c1`: the MIC is 16 µM (≈ 5.53 µg/mL) against Mycobacterium kansasii [1]; 32 µM (≈ 11.1 µg/mL) in the assay on Mycobacterium avium [2]; 32 µM (≈ 11.1 µg/mL) with Mycobacterium avium [3]; 32 µM (≈ 11.1 µg/mL) in the assay on Mycobacterium kansasii [4]; 8 µM (≈ 2.77 µg/mL) in [6]; 32 µM (≈ 11.1 µg/mL) against Mycobacterium kansasii [7]. The minimum inhibitory concentration (MIC) with Mycobacterium kansasii [8] is 16 µM (≈ 5.53 µg/mL); against Mycobacterium kansasii [10], 32 µM (≈ 11.1 µg/mL); with Mycobacterium kansasii [11] it was 32 µM (≈ 11.1 µg/mL); in [12], 4 µM (≈ 1.38 µg/mL). In addition, the Selectivity ratio in assay [5] turned out to be 0.45. This molecule yielded an IC50 in the assay on HepG2 of 1.81 µM. Further, the inhibition in assay [9] was 23%.
In the case of `COc1cc(Cl)ccc1C(=S)Nc1cccc(Cl)c1`, the minimum inhibitory concentration (MIC) amounted to 16 µM (≈ 5 µg/mL) with Mycobacterium kansasii [1]; 16 µM (≈ 5 µg/mL) with Mycobacterium avium [2]; 16 µM (≈ 5 µg/mL) in the assay with Mycobacterium avium [3]; 32 µM (≈ 9.99 µg/mL) against Mycobacterium kansasii [4]; 16 µM (≈ 5 µg/mL) in assay [6]; 32 µM (≈ 9.99 µg/mL) with Mycobacterium kansasii [7]. The MIC with Mycobacterium kansasii [8] was 16 µM (≈ 5 µg/mL); against Mycobacterium kansasii [10], 32 µM (≈ 9.99 µg/mL); against Mycobacterium kansasii [11], 32 µM (≈ 9.99 µg/mL); in assay [12] it was 4 µM (≈ 1.25 µg/mL). For the same molecule, the Selectivity ratio in assay [5] came to 2.92. In addition, the IC50 with HepG2 was determined as 11.7 µM. For the same molecule, the inhibition in [9] came out at 20%.
For the molecule `COc1cc(Cl)ccc1C(=S)Nc1ccc(Br)cc1`, the MIC in the assay on Mycobacterium kansasii [1] came to 16 µM (≈ 5.71 µg/mL); in the assay with Mycobacterium avium [2] it was 62.5 µM (≈ 22.3 µg/mL); against Mycobacterium avium [3], 16 µM (≈ 5.71 µg/mL); in the assay on Mycobacterium kansasii [4], 32 µM (≈ 11.4 µg/mL); in [6], 16 µM (≈ 5.71 µg/mL); against Mycobacterium kansasii [7], 62.5 µM (≈ 22.3 µg/mL). In addition, the MIC against Mycobacterium kansasii [8] worked out at 32 µM (≈ 11.4 µg/mL); in the assay on Mycobacterium kansasii [10], 62.5 µM (≈ 22.3 µg/mL); with Mycobacterium kansasii [11] it was 62.5 µM (≈ 22.3 µg/mL); in assay [12] it was 4 µM (≈ 1.43 µg/mL). Besides, the Selectivity ratio in [5] stood at 0.89. In the assay on HepG2, the IC50 is 3.55 µM. The inhibition in assay [9] is 27%.
Regarding `COc1cc(Cl)ccc1C(=S)Nc1ccc(Cl)c(Cl)c1`, the minimum inhibitory concentration (MIC) against Mycobacterium kansasii [1] turned out to be 16 µM (≈ 5.55 µg/mL); against Mycobacterium avium [2], 32 µM (≈ 11.1 µg/mL); in the assay with Mycobacterium avium [3] it was 32 µM (≈ 11.1 µg/mL); against Mycobacterium kansasii [4], 32 µM (≈ 11.1 µg/mL); in [6], 8 µM (≈ 2.77 µg/mL); in the assay on Mycobacterium kansasii [7], 62.5 µM (≈ 21.7 µg/mL). Moreover, the MIC was determined as 16 µM (≈ 5.55 µg/mL) against Mycobacterium kansasii [8], 32 µM (≈ 11.1 µg/mL) in the assay on Mycobacterium kansasii [10], 32 µM (≈ 11.1 µg/mL) against Mycobacterium kansasii [11] and 2 µM (≈ 0.693 µg/mL) in assay [12]. The Selectivity ratio in assay [5] was 3.25. In the assay with HepG2, this molecule had an IC50 of 6.5 µM. The inhibition in assay [9] stood at 17%.
For `COc1cc(Cl)ccc1C(=S)Nc1ccc(Cl)cc1`, the minimal inhibitory concentration (MIC) in the assay on Mycobacterium kansasii [1] was determined as 16 µM (≈ 5 µg/mL); with Mycobacterium avium [2] it was 32 µM (≈ 9.99 µg/mL); against Mycobacterium avium [3], 32 µM (≈ 9.99 µg/mL); with Mycobacterium kansasii [4], 32 µM (≈ 9.99 µg/mL); in assay [6] it was 16 µM (≈ 5 µg/mL); against Mycobacterium kansasii [7], 62.5 µM (≈ 19.5 µg/mL). In addition, the MIC in the assay on Mycobacterium kansasii [8] amounted to 32 µM (≈ 9.99 µg/mL); with Mycobacterium kansasii [10], 62.5 µM (≈ 19.5 µg/mL); in the assay on Mycobacterium kansasii [11] it was 62.5 µM (≈ 19.5 µg/mL); in assay [12], 4 µM (≈ 1.25 µg/mL). Also, in assay [5], the Selectivity ratio is reported as 0.73. Also, the IC50 with HepG2 was determined as 2.93 µM. The inhibition in assay [9] came to 39%.
As to `COc1cc(Cl)ccc1C(=O)Nc1ccc(C(F)(F)F)cc1`, the MIC was determined as 32 µM (≈ 10.6 µg/mL) with Mycobacterium kansasii [1]; 125 µM (≈ 41.2 µg/mL) in the assay on Mycobacterium avium [2]; 62.5 µM (≈ 20.6 µg/mL) with Mycobacterium avium [3]; 125 µM (≈ 41.2 µg/mL) with Mycobacterium kansasii [4]; 125 µM (≈ 41.2 µg/mL) in assay [6]; 125 µM (≈ 41.2 µg/mL) with Mycobacterium kansasii [7]. The MIC (against Mycobacterium kansasii [8]; with Mycobacterium kansasii [10]; against Mycobacterium kansasii [11]; in assay [12]) was 125 µM (≈ 41.2 µg/mL) throughout.
As to `COc1ccc(Cl)cc1C(=O)Nc1ccc(Cl)cc1`, the MIC stood at 62.5 µM (≈ 18.5 µg/mL) with Mycobacterium kansasii [1]; 62.5 µM (≈ 18.5 µg/mL) against Mycobacterium avium [2]; 62.5 µM (≈ 18.5 µg/mL) in the assay on Mycobacterium avium [3]; 125 µM (≈ 37 µg/mL) with Mycobacterium kansasii [4]; 62.5 µM (≈ 18.5 µg/mL) in assay [6]; 250 µM (≈ 74 µg/mL) against Mycobacterium kansasii [7]. For the same molecule, the MIC with Mycobacterium kansasii [8] was 62.5 µM (≈ 18.5 µg/mL); with Mycobacterium kansasii [10], 250 µM (≈ 74 µg/mL); against Mycobacterium kansasii [11], 125 µM (≈ 37 µg/mL); in [12], 62.5 µM (≈ 18.5 µg/mL).

In general, MIC refers to the lowest concentration that inhibits growth of the organism. Higher therefore signals weaker potency. In general, IC50 refers to the concentration needed to halve the response being measured. Read a low IC50 as greater potency. The term inhibition denotes the drop in the measured response relative to a control, in per cent.

For the origin of these results see ChEMBL document CHEMBL2086318, “Synthesis and in vitro antimycobacterial activity of 2-methoxybenzanilides and their thioxo analogues” (Eur J Med Chem, 2012).
